From ChEMBL document CHEMBL4715791, “Enhancing Therapeutic Efficacy of Cisplatin by Blocking DNA Damage Repair” (ACS Med Chem Lett, 2016)
Calls of active or inactive are those of the source. The calls are words filed in the database; no cut-off is given here.

Columns and labels:
[1] = Potentiation of cisplatin-induced antitumor activity against mouse U14 cells implanted in Kunming mouse assessed as tumor volume at 1.5 mg/kg, ip administered on day 2, 5, 8 cotreated with cisplatin at 5 mg/kg, ip on day 1, 4, 7 and measured at day 10 by caliper method (reference value: 178 +/- 33 mm3); assay type: functional; conditions: time 10 day
Method in brief: (§1)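 KM mice bearing subcutaneous U14 mouse cervical cancer xenografts. Groups received saline, cisplatin 5 mg/kg, compound 1.5 mg/kg, or both (1:1 molar ratio). Relative tumor volume followed over about 2 weeks.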

[2] = tested on: HeLa; assay: Inhibition of PP2A in human HeLa cells assessed as enzyme activity at 10 uM measured after 3 hrs in presence of cisplatin by malachite green phosphatase assay relative to control; assay type: cell-based; parameters: scale not given: the % may be the effect or the level left
Method in brief: (§2)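 PP2A activity measured in HeLa cells after 3 h exposure to compound, alone or combined with cisplatin. Activity expressed as % of untreated control.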

[3] = tested on: A549; assay: Potentiation of cisplatin-induced apoptosis in human A549 cells at 32.7 uM measured after 24 hrs in presence of cisplatin by annexinV-FITC/propidium iodide staining based flow cytometry (reference value: 36.9%); assay type: functional
[4] = tested on: A549; assay: Anticancer activity against human A549 cells assessed as reduction in cell viability measured after 24 to 72 hrs by MTT assay; assay type: functional, cell-based; conditions: time 24-72 hrs
Method in brief: (§3)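 MTT viability assay in HeLa and A549 cells, with concentration- and time-dependent exposures.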

[5] = tested on: HeLa; assay: Anticancer activity against human HeLa cells assessed as reduction in cell viability at 1 to 100 uM by MTT assay; assay type: functional, cell-based; conditions: dose 1-100 µM, time 24-72 hrs, TDE = time-dependent effect
[6] = tested on: HeLa; assay: Synergistic anticancer activity against human HeLa cells assessed as combination index at cisplatin to compound ratio of 1:0.5 measured after 24 hrs by MTT based Chou-Talalay method; assay type: functional
Method in brief: (§4)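 Cisplatin and compound given together at fixed molar ratios. Viability read by MTT. Combination index computed at 50% inhibition (CI50); below 1 = synergism, 1 = additivity, above 1 = antagonism. Tested at 24, 48 and 72 h incubation.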

[7] = tested on: HeLa; assay: Antagonistic anticancer activity against human HeLa cells assessed as combination index at cisplatin to compound ratio of 1:0.3 measured after 48 to 72 hrs by MTT based Chou-Talalay method; assay type: functional; conditions: time 48-72 hrs; method in brief: as §4
[8] = tested on: HeLa; assay: Inhibition of PP2A in human HeLa cells assessed as increase in phosphorylated Akt expression level at 2.5 uM measured after 24 hrs in presence of cisplatin by Hoechst staining based immunofluorescence assay; assay type: cell-based
[9] = tested on: HeLa; assay: Potentiation of cisplatin-induced apoptosis in human HeLa cells assessed as late apoptotic cells at 6.8 uM measured after 24 hrs in presence of cisplatin by annexinV-FITC/propidium iodide staining based flow cytometry (reference value: 54%); assay type: functional
[10] = tested on: HeLa; assay: Induction of cell cycle arrest in human HeLa cells assessed as accumulation at S phase at 6.8 uM measured after 24 hrs by propidium iodide/RNase staining based flow cytometry (reference value: 27.21 %); assay type: functional
[11] = tested on: HeLa; assay: Effect on tubulin expression in human HeLa cells at 2.5 uM measured after 24 hrs by Hoechst staining based immunofluorescence assay; assay type: functional, cell-based
[12] = tested on: HeLa; assay: Effect on tubulin expression in human HeLa cells at 2.5 uM measured after 24 hrs in presence of cisplatin by DAPI staining based immunofluorescence assay
[13] = tested on: U14; assay: Antitumor activity against mouse U14 cells implanted in Kunming mouse assessed as tumor growth inhibition at 1.5 mg/kg, ip administered on day 2, 5, 8 measured after 1 week by caliper method; assay type: functional, organism-based; conditions: time 1.0 weeks; method in brief: as §1
[14] = Toxicity in Kunming mouse implanted with mouse U14 cells assessed as change in body weight at 1.5 mg/kg, ip administered on day 2, 5, 8; assay type: organism-based; conditions: in vivo, 72 h, time 3 day
Method in brief: (§5)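 U14-xenografted KM mice given saline, cisplatin 5 mg/kg, compound 1.5 mg/kg or both. Body weight monitored as a measure of systemic toxicity.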

[15] = tested on: HeLa; assay: Inhibition of PP2A in human HeLa cells assessed as increase in phosphorylated ERK expression level at 2.5 uM measured after 24 hrs by Hoechst staining based immunofluorescence assay; assay type: cell-based
[16] = tested on: A549; assay: Induction of cell cycle arrest in human A549 cells assessed as accumulation at G1 phase at 32.7 uM measured after 24 hrs by propidium iodide/RNase staining based flow cytometry (reference value: 60.8 %); assay type: functional
[17] = tested on: A549; assay: Induction of apoptosis in human A549 cells at 32.7 uM measured after 24 hrs by annexinV-FITC/propidium iodide staining based flow cytometry relative to control; assay type: functional
[18] = tested on: HeLa; assay: Inhibition of PP2A in human HeLa cells assessed as increase in phosphorylated Akt expression level at 2.5 uM measured after 24 hrs by Hoechst staining based immunofluorescence assay; assay type: cell-based
[19] = tested on: HeLa; assay: Synergistic anticancer activity against human HeLa cells assessed as combination index at cisplatin to compound ratio of 1:1 measured after 24 to 72 hrs by MTT based Chou-Talalay method; assay type: functional; conditions: time 24-72 hrs; method in brief: as §4
[20] = Toxicity in Kunming mouse implanted with mouse U14 cells assessed as reduction in body weight at 1.5 mg/kg, ip administered on day 2, 5, 8 cotreated with cisplatin at 5 mg/kg, ip on day 1, 4, 7 and measured after 1 week; assay type: organism-based; conditions: in vivo, 168 h, time 1 weeks; method in brief: as §5
[21] = tested on: HeLa; assay: Effect on total Akt expression in human HeLa cells at 2.5 uM measured after 24 hrs in presence of cisplatin by Hoechst staining based immunofluorescence assay; assay type: functional, cell-based
[22] = tested on: A549; assay: Induction of cell cycle arrest in human A549 cells assessed as accumulation at S phase at 32.7 uM measured after 24 hrs by propidium iodide/RNase staining based flow cytometry (reference value: 27.5 %); assay type: functional
[23] = tested on: A549; assay: Potentiation of cisplatin-induced cell cycle arrest in human A549 cells assessed as accumulation at G2/M phase at 32.7 uM measured after 24 hrs in presence of cisplatin by propidium iodide/RNase staining based flow cytometry (reference value: 36.13 %); assay type: functional
[24] = tested on: HeLa; assay: Potentiation of cisplatin-induced cell cycle arrest in human HeLa cells assessed as accumulation at G1 phase at 6.8 uM measured after 24 hrs in presence of cisplatin by propidium iodide/RNase staining based flow cytometry (reference value: 61.13 %); assay type: functional
[25] = tested on: HeLa; assay: Inhibition of PP2A in human HeLa cells assessed as increase in phosphorylated ERK expression level at 2.5 uM measured after 24 hrs by Western blot analysis; assay type: cell-based
Method in brief: (§6)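 HeLa cells exposed 24 h to cisplatin, compound or the combination. P-Akt and P-ERK read by Western blot.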

[26] = tested on: HeLa; assay: Anticancer activity against human HeLa cells assessed as reduction in cell viability measured after 24 to 72 hrs by MTT assay; assay type: functional, cell-based; conditions: dose 1-100 µM, time 24-72 hrs; method in brief: as §3
[27] = tested on: U14; assay: Antitumor activity against mouse U14 cells implanted in Kunming mouse assessed as tumor growth inhibition at 1.5 mg/kg, ip administered on day 2, 5, 8 measured after 2 weeks by caliper method; assay type: functional, organism-based; method in brief: as §1
[28] = tested on: HeLa; assay: Potentiation of cisplatin-induced cell cycle arrest in human HeLa cells assessed as accumulation at G2/M phase at 6.8 uM measured after 24 hrs in presence of cisplatin by propidium iodide/RNase staining based flow cytometry (reference value: 11.69 %); assay type: functional
[29] = tested on: HeLa; assay: Potentiation of cisplatin-induced apoptosis in human HeLa cells assessed as early apoptotic cells at 6.8 uM measured after 24 hrs in presence of cisplatin by annexinV-FITC/propidium iodide staining based flow cytometry (reference value: 4.8%); assay type: functional
[30] = tested on: HeLa; assay: Inhibition of PP2A in human HeLa cells assessed as enzyme activity at 10 uM measured after 3 hrs by malachite green phosphatase assay relative to control; assay type: cell-based; parameters: scale not given: the % may be the effect or the level left; method in brief: as §2
[31] = tested on: HeLa; assay: Induction of apoptosis in human HeLa cells assessed as late apoptotic cells at 6.8 uM measured after 24 hrs by annexinV-FITC/propidium iodide staining based flow cytometry relative to control; assay type: functional
[32] = tested on: A549; assay: Induction of cell cycle arrest in human A549 cells assessed as accumulation at G2/M phase at 32.7 uM measured after 24 hrs by propidium iodide/RNase staining based flow cytometry (reference value: 11.7 %); assay type: functional
[33] = tested on: A549; assay: Potentiation of cisplatin-induced cell cycle arrest in human A549 cells assessed as accumulation at S phase at 32.7 uM measured after 24 hrs in presence of cisplatin by propidium iodide/RNase staining based flow cytometry (reference value: 21.52 %); assay type: functional
[34] = tested on: HeLa; assay: Effect on total ERK level in human HeLa cells at 2.5 uM measured after 24 hrs in presence of cisplatin by Hoechst staining based immunofluorescence assay; assay type: functional, cell-based
[35] = tested on: HeLa; assay: Inhibition of PP2A in human HeLa cells assessed as increase in phosphorylated ERK expression level at 2.5 uM measured after 24 hrs in presence of cisplatin by Hoechst staining based immunofluorescence assay; assay type: cell-based
[36] = tested on: HeLa; assay: Induction of cell cycle arrest in human HeLa cells assessed as accumulation at G1 phase at 6.8 uM measured after 24 hrs by propidium iodide/RNase staining based flow cytometry (reference value: 62.27 %); assay type: functional
[37] = tested on: HeLa; assay: Effect on total ERK level in human HeLa cells at 2.5 uM measured after 24 hrs by Hoechst staining based immunofluorescence assay; assay type: functional, cell-based
[38] = tested on: A549; assay: Synergistic anticancer activity against human A549 cells assessed as combination index at cisplatin:compound ratio of 1:0.5 to 1:3 measured after 24 hrs in presence of cisplatin by MTT based Chou-Talalay method; assay type: functional; method in brief: as §4
[39] = Toxicity in Kunming mouse implanted with mouse U14 cells assessed as reduction in body weight at 1.5 mg/kg, ip administered on day 2, 5, 8 cotreated with cisplatin at 5 mg/kg, ip on day 1, 4, 7 and measured after 2 weeks; assay type: organism-based; conditions: in vivo, 336 h; method in brief: as §5
[40] = tested on: HeLa; assay: Inhibition of PP2A in human HeLa cells assessed as increase in phosphorylated AKT expression level at 2.5 uM measured after 24 hrs by Western blot analysis; assay type: cell-based; method in brief: as §6
[41] = tested on: HeLa; assay: Antagonistic anticancer activity against human HeLa cells assessed as combination index at cisplatin to compound ratio of 1:2 measured after 48 to 72 hrs by MTT based Chou-Talalay method; assay type: functional; conditions: time 48-72 hrs; method in brief: as §4
[42] = tested on: HeLa; assay: Induction of cell cycle arrest in human HeLa cells assessed as accumulation at G2/M phase at 6.8 uM measured after 24 hrs by propidium iodide/RNase staining based flow cytometry (reference value: 10.52 %); assay type: functional
[43] = tested on: HeLa; assay: Induction of apoptosis in human HeLa cells assessed as early apoptotic cells at 6.8 uM measured after 24 hrs by annexinV-FITC/propidium iodide staining based flow cytometry relative to control; assay type: functional
[44] = tested on: HeLa; assay: Effect on total Akt expression in human HeLa cells at 2.5 uM measured after 24 hrs by Hoechst staining based immunofluorescence assay; assay type: functional, cell-based
[45] = tested on: A549; assay: Potentiation of cisplatin-induced cell cycle arrest in human A549 cells assessed as accumulation at G1 phase at 32.7 uM measured after 24 hrs in presence of cisplatin by propidium iodide/RNase staining based flow cytometry (reference value: 42.35%); assay type: functional
[46] = tested on: HeLa; assay: Potentiation of cisplatin-induced cell cycle arrest in human HeLa cells assessed as accumulation at S phase at 6.8 uM measured after 24 hrs in presence of cisplatin by propidium iodide/RNase staining based flow cytometry (reference value: 27.18 %); assay type: functional

SMILES: CC(C)(C)OC(=O)N1CCN(C(=O)C2C3CCC(O3)C2C(=O)O)CC1 (stereo unspecified)
- Activity [1]: 97 mm3
- Activity [2]: 86%
- Activity [3]: 41.5%
- Activity [4]: Active
- Activity [5]: Tde
- CI50 [6]: <1
- CI50 [7]: >1
- inhibition [8]: Active
- Activity [9]: 64.1%
- Activity [10]: 34.21%
- Activity [11]: inactive
- Activity [12]: inactive
- growth inhibition (GI) [13]: inactive
- Activity [14]: Toxic
- inhibition [15]: Active
- Activity [16]: 52.07%
- Activity [17]: 35.5%
- inhibition [18]: Active
- CI50 [19]: <1
- Activity [20]: Toxic
- Activity [21]: inactive
- Activity [22]: 36.61%
- Activity [23]: 15.34%
- Activity [24]: 40.67%
- inhibition [25]: Active
- Activity [26]: Dose-dependent effect
- growth inhibition (GI) [27]: Active
- Activity [28]: 31.46%
- Activity [29]: 6.4%
- Activity [30]: 78.5%
- Activity [31]: 21.8%
- Activity [32]: 11.32%
- Activity [33]: 45.71%
- Activity [34]: inactive
- inhibition [35]: Active
- Activity [36]: 42.51%
- Activity [37]: inactive
- CI50 [38]: <1
- Activity [39]: Non-Toxic
- inhibition [40]: Active
- CI50 [41]: >1
- Activity [42]: 23.28%
- Activity [43]: 5.4%
- Activity [44]: inactive
- Activity [45]: 38.95%
- Activity [46]: 27.87%
